Reference: ChEMBL document CHEMBL4371064, “Erythrofordins D and E, two new cassaine-type diterpenes from Erythrophleum suaveolens” (2019)

Assays:
Type in all cases: functional
KM12 = test: Growth inhibition of human KM12 cells incubated for 48 hrs by sulforhodamine B assay; details: KM12, 48 h
Method in brief: (§1)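 Run in the NCI-60 human tumour cell line panel with dose-response testing. GI50 was determined for each cell line from its dose-response data.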

SK-MEL-28 = test: Growth inhibition of human SK-MEL-28 cells incubated for 48 hrs by sulforhodamine B assay; details: SK-MEL-28, 48 h; method in brief: as §1
T47D = test: Growth inhibition of human T47D cells incubated for 48 hrs by sulforhodamine B assay
Method in brief: (§2)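 Tested in the NCI 60-human-tumour-cell-line screen using the five-dose format. GI₅₀ was derived from each cell line's dose-response. TGI and LC₅₀ were derived from the same dose-response data.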

HOP-92 = test: Growth inhibition of human HOP92 cells incubated for 48 hrs by sulforhodamine B assay; details: HOP-92, 48 h; method in brief: as §1
OVCAR-3 = test: Growth inhibition of human OVCAR3 cells incubated for 48 hrs by sulforhodamine B assay; details: OVCAR-3, 48 h; method in brief: as §1
NCI-H322M = test: Growth inhibition of human NCI-H322M cells incubated for 48 hrs by sulforhodamine B assay; method in brief: as §1
UACC-257 = test: Growth inhibition of human UACC257 cells incubated for 48 hrs by sulforhodamine B assay; details: UACC-257, 48 h; method in brief: as §2
HCC 2998 = test: Growth inhibition of human HCC2998 cells incubated for 48 hrs by sulforhodamine B assay; details: HCC 2998, 48 h; method in brief: as §1
NCI-H226 = test: Growth inhibition of human NCI-H226 cells incubated for 48 hrs by sulforhodamine B assay; details: NCI-H226, 48 h; method in brief: as §1
SF-295 = test: Growth inhibition of human SF295 cells incubated for 48 hrs by sulforhodamine B assay; details: SF-295, 48 h; method in brief: as §1
SNB-19 = test: Growth inhibition of human SNB19 cells incubated for 48 hrs by sulforhodamine B assay; details: SNB-19, 48 h; method in brief: as §1
786-0 = test: Growth inhibition of human 786-0 cells incubated for 48 hrs by sulforhodamine B assay; details: 786-0, 48 h; method in brief: as §1
HCT-116 = test: Growth inhibition of human HCT116 cells incubated for 48 hrs by sulforhodamine B assay; details: HCT-116, 48 h; method in brief: as §1
MCF7 = test: Growth inhibition of human MCF7 cells incubated for 48 hrs by sulforhodamine B assay; details: MCF7, 48 h; method in brief: as §1
MDA-MB-435 = test: Growth inhibition of human MDA-MB-435 cells incubated for 48 hrs by sulforhodamine B assay; details: MDA-MB-435, 48 h; method in brief: as §1
SK-MEL-5 = test: Growth inhibition of human SK-MEL-5 cells incubated for 48 hrs by sulforhodamine B assay; details: SK-MEL-5, 48 h; method in brief: as §1
OVCAR-8 = test: Growth inhibition of human OVCAR8 cells incubated for 48 hrs by sulforhodamine B assay; details: OVCAR-8, 48 h; method in brief: as §1
EKVX = test: Growth inhibition of human EKVX cells incubated for 48 hrs by sulforhodamine B assay; method in brief: as §1
SNB-75 = test: Growth inhibition of human SNB75 cells incubated for 48 hrs by sulforhodamine B assay; details: SNB-75, 48 h; method in brief: as §1
A498 = test: Growth inhibition of human A498 cells incubated for 48 hrs by sulforhodamine B assay; details: A498, 48 h
Method in brief: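 Run within the NCI-60 human tumour cell line panel as a dose-response screen. For each cell line the readouts are GI50, TGI and LC50. Per-line log values also feed a mean-graph analysis, in which the arithmetic mean of the log values across all lines is subtracted from each line's log value.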

COLO 205 = test: Growth inhibition of human COLO205 cells incubated for 48 hrs by sulforhodamine B assay; details: COLO 205, 48 h; method in brief: as §1
OVCAR-4 = test: Growth inhibition of human OVCAR4 cells incubated for 48 hrs by sulforhodamine B assay; details: OVCAR-4, 48 h; method in brief: as §1
LOX IMVI = test: Growth inhibition of human LOXIMVI cells incubated for 48 hrs by sulforhodamine B assay; method in brief: as §1
RXF 393 = test: Growth inhibition of human RXF393 cells incubated for 48 hrs by sulforhodamine B assay; details: RXF 393, 48 h; method in brief: as §1
HCT-15 = test: Growth inhibition of human HCT15 cells incubated for 48 hrs by sulforhodamine B assay; details: HCT-15, 48 h; method in brief: as §1
DU-145 = test: Growth inhibition of human DU145 cells incubated for 48 hrs by sulforhodamine B assay; details: DU-145, 48 h; method in brief: as §1
MDA-MB-231 = test: Growth inhibition of human MDA-MB-231 cells incubated for 48 hrs by sulforhodamine B assay; details: MDA-MB-231, 48 h; method in brief: as §1
HT-29 = test: Growth inhibition of human HT-29 cells incubated for 48 hrs by sulforhodamine B assay; details: HT-29, 48 h; method in brief: as §1
UACC-62 = test: Growth inhibition of human UACC62 cells incubated for 48 hrs by sulforhodamine B assay; details: UACC-62, 48 h; method in brief: as §2
[1] = read-out: pLC50 (the source's name) (converted)

Compound `COC(=O)/C=C1\CC[C@H]2[C@@H](CC(=O)[C@H]3C(C)(C)[C@@H](O)CC[C@]23C)[C@H]1C` has a GI50 (KM12) of 11 µM, an LC50 (concentration killing 50% of cells) (KM12) greater than 34.7 µM and a TGI (KM12; read-out: pTGI) greater than 34.7 µM. It also gave a GI50 (SK-MEL-28) of 9.33 µM, an LC50 (SK-MEL-28) greater than 34.7 µM and a TGI (SK-MEL-28; read-out: pTGI (converted)) of 33.1 µM. For the same compound, the GI50 (T47D) was 5.37 µM, the LC50 (T47D) was greater than 34.7 µM and the TGI (T47D; read-out: pTGI (converted)) was 21.9 µM. It also gave a GI50 (HOP-92) of 5.75 µM, an LC50 (HOP-92) greater than 34.7 µM and a TGI (HOP-92; read-out: pTGI (converted)) of 23.4 µM. It also gave a GI50 (OVCAR-3) of 1320 nM, an LC50 (OVCAR-3) of 21.4 µM and a TGI (OVCAR-3; read-out: pTGI (converted)) of 4.9 µM. For the same compound, the GI50 (NCI-H322M) was 1350 nM, the LC50 (NCI-H322M) was greater than 34.7 µM and the TGI (NCI-H322M; read-out: pTGI (converted)) was 9.55 µM. The GI50 (UACC-257) was 6.03 µM, the LC50 (UACC-257) was greater than 34.7 µM and the TGI (UACC-257; read-out: pTGI (converted)) was 16.2 µM. It also gave a GI50 (HCC 2998) of 10.7 µM, an LC50 (HCC 2998) greater than 34.7 µM and a TGI (HCC 2998; read-out: pTGI (converted)) greater than 34.7 µM. It also gave a GI50 (NCI-H226) of 4.79 µM, an LC50 (NCI-H226) of 25.1 µM and a TGI (NCI-H226; read-out: pTGI (converted)) of 11 µM. For the same compound, the GI50 (SF-295) was 1450 nM, the LC50 (SF-295) was greater than 34.7 µM and the TGI (SF-295; read-out: pTGI (converted)) was 7.59 µM. It also gave a GI50 (SNB-19) of 9.33 µM, an LC50 (SNB-19) greater than 34.7 µM and a TGI (SNB-19; read-out: pTGI (converted)) greater than 34.7 µM. It also gave a GI50 (786-0) of 1120 nM, an LC50 (786-0) of 24.5 µM and a TGI (786-0; read-out: pTGI (converted)) of 4.27 µM. For the same compound, the GI50 (HCT-116) was 1410 nM, the LC50 (HCT-116) was greater than 34.7 µM and the TGI (HCT-116; read-out: pTGI (converted)) was 6.31 µM. It also gave a GI50 (MCF7) of 1620 nM, a CC50 (MCF7; [1]) greater than 34.7 µM and a TGI (MCF7; read-out: pTGI) greater than 34.7 µM. The GI50 (MDA-MB-435) was 8.51 µM, the LC50 (MDA-MB-435) was greater than 34.7 µM and the TGI (MDA-MB-435; read-out: pTGI (converted)) was greater than 34.7 µM. The GI50 (SK-MEL-5) was 1290 nM, the LC50 (SK-MEL-5) was 25.7 µM and the TGI (SK-MEL-5; read-out: pTGI (converted)) was 5.75 µM. The GI50 (OVCAR-8) was 1380 nM, the LC50 (OVCAR-8) was greater than 34.7 µM and the TGI (OVCAR-8; read-out: pTGI (converted)) was 7.24 µM. The GI50 (EKVX) was 871 nM, the LC50 (EKVX) was 11 µM and the TGI (EKVX; read-out: pTGI (converted)) was 2690 nM. For the same compound, the GI50 (SNB-75) was 1100 nM, the LC50 (concentration killing 50% of cells) (SNB-75) was 23.4 µM and the TGI (SNB-75; read-out: pTGI (converted)) was 6.46 µM. It also gave an LC50 (A498) greater than 34.7 µM, a TGI (A498; read-out: pTGI (converted)) of 14.8 µM and a GI50 (COLO 205) of 10.5 µM. It also gave an LC50 (COLO 205) greater than 34.7 µM, a TGI (COLO 205; read-out: pTGI (converted)) greater than 34.7 µM and a GI50 (OVCAR-4) of 3.72 µM. The LC50 (OVCAR-4) was greater than 34.7 µM, the TGI (OVCAR-4; read-out: pTGI (converted)) was 12.3 µM and the GI50 (LOX IMVI) was 2000 nM. For the same compound, the LC50 (LOX IMVI) was greater than 34.7 µM, the TGI (LOX IMVI; read-out: pTGI (converted)) was 9.55 µM and the GI50 (RXF 393) was 933 nM. For the same compound, the CC50 (RXF 393; [1]) was greater than 34.7 µM, the TGI (RXF 393; read-out: pTGI (converted)) was 3.31 µM and the GI50 (HCT-15) was 4.07 µM. The LC50 (HCT-15) was 30.2 µM, the TGI (HCT-15; read-out: pTGI (converted)) was 11 µM and the GI50 (DU-145) was 776 nM. It also gave an LC50 (concentration killing 50% of cells) (DU-145) of 4.79 µM, a TGI (DU-145; read-out: pTGI (converted)) of 1740 nM and a GI50 (MDA-MB-231) of 10.2 µM. For the same compound, the LC50 (MDA-MB-231) was greater than 34.7 µM, the TGI (MDA-MB-231; read-out: pTGI (converted)) was greater than 34.7 µM and the GI50 (HT-29) was 2240 nM. For the same compound, the CC50 (HT-29; [1]) was greater than 34.7 µM, the TGI (HT-29; read-out: pTGI (converted)) was 10.7 µM and the GI50 (UACC-62) was 5.62 µM. It also gave an LC50 (UACC-62) greater than 34.7 µM and a TGI (UACC-62; read-out: pTGI (converted)) of 16.6 µM.
